# From ChEMBL document CHEMBL1135531, “Cardiovascular characterization of [1,4]thiazino[3,4-c][1,2,4]oxadiazol-1-one derivatives: selective myocardial calcium channel modulators” (J Med Chem, 2002)
# How the values were obtained:
# [1] = organism: Cavia porcellus; assay: Percent inhibition of calcium-induced contraction on K+-depolarized guinea-pig aortic strip at 5 x 10 e-5M; format: functional; conditions: Aorta
# [2] = organism: Cavia porcellus; assay: Negative chronotropic activity in isolated guinea pig right atrium.; format: functional, Cardiac atrium
# [3] = organism: Cavia porcellus; assay: Effective drug concentration for negative inotropic activity was determined; Range is from 1.35-2.05 (10e-6 M); format: functional, organism-based
# Method in brief: (§1)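 Left atria from female guinea pigs (300-400 g) in Tyrode PSS, pH 7.4, 95% O2/5% CO2, 35 °C. Driven at 1 Hz with 0.6-0.8 ms pulses at about 50% threshold voltage; isometric force recorded. Cumulative 0.1-100 µM in DMSO (≤0.3% in bath), each added at steady state. EC50 by Probit log concentration-response analysis (n = 6-8), not calculated when maximum effect <50%.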
# [4] = organism: Cavia porcellus; assay: Negative inotropic activity in isolated guinea pig left atrium.; format: functional, Cardiac atrium
# [5] = organism: Cavia porcellus; assay: Effective drug concentration for negative inotropic activity was determined; Range is from 0.41-0.72 (10e-6 M); format: functional; method in brief: as §1
# [6] = organism: Cavia porcellus; assay: Effective drug concentration for negative inotropic activity was determined; Range is from 0.55-0.93 (10e-6 M); format: functional; method in brief: as §1
# [7] = organism: Cavia porcellus; assay: Effective drug concentration for negative inotropic activity was determined; Range is from 0.43-0.56 (10e-6 M); format: functional; method in brief: as §1
# [8] = organism: Cavia porcellus; assay: Effective drug concentration for negative inotropic activity was determined; Range is from 1.03-1.45 (10e-6 M); format: functional; method in brief: as §1
# [9] = organism: Cavia porcellus; assay: Effective drug concentration for negative inotropic activity was determined; Range is from 0.23-0.43 (10e-6 M); format: functional; method in brief: as §1
# [10] = organism: Cavia porcellus; assay: Effective drug concentration for negative inotropic activity was determined; Range is from 1.34-2.19 (10e-6 M); format: functional, organism-based; method in brief: as §1
# [11] = organism: Cavia porcellus; assay: Effective drug concentration for negative inotropic activity was determined; Range is from 1.02-1.98 (10e-6 M); format: functional; method in brief: as §1
# [12] = organism: Cavia porcellus; assay: Effective drug concentration for negative inotropic activity was determined; Range is from 0.65-1.05 (10e-6 M); format: functional; method in brief: as §1
# [13] = organism: Cavia porcellus; assay: Effective drug concentration for negative inotropic activity; Range is from 0.41-0.65 (10e-6 M); format: functional; method in brief: as §1
# [14] = organism: Cavia porcellus; assay: Effective drug concentration for negative inotropic activity was determined; Range is from 0.18-0.30 (10e-6 M); format: functional; method in brief: as §1
# [15] = organism: Cavia porcellus; assay: Effective drug concentration for negative inotropic activity; format: functional; method in brief: as §1
# [16] = organism: Cavia porcellus; assay: Effective drug concentration for negative inotropic activity was determined; Range is from 2.35-3.10 (10e-6 M); format: functional; method in brief: as §1
# [17] = organism: Cavia porcellus; assay: Effective drug concentration for negative inotropic activity was determined; Range is from 0.46-0.92 (10e-6 M); format: functional; method in brief: as §1
# [18] = organism: Cavia porcellus; assay: Effective drug concentration for negative inotropic activity was determined; Range is from 1.35-2.23 (10e-6 M); format: functional, organism-based; method in brief: as §1
# [19] = organism: Cavia porcellus; assay: Effective drug concentration for negative inotropic activity was determined; Range is from 3.67-4.52 (10e-6 M); format: functional, organism-based; method in brief: as §1
# [20] = organism: Cavia porcellus; assay: Effective drug concentration for negative inotropic activity was determined; Range is from 0.61-0.85 (10e-6 M); format: functional; method in brief: as §1
# [21] = organism: Cavia porcellus; assay: Effective drug concentration for negative inotropic activity was determined; Range is from 1.67-2.83 (10e-6 M); format: functional, organism-based; method in brief: as §1
# [22] = organism: Cavia porcellus; assay: Effective drug concentration for negative inotropic activity was determined; Range is from 5.99-7.13 (10e-6 M); format: functional, organism-based; method in brief: as §1
# [23] = organism: Cavia porcellus; assay: Effective drug concentration for negative inotropic activity was determined; Range is from 0.53-0.64 (10e-6 M); format: functional; method in brief: as §1
# [24] = organism: Cavia porcellus; assay: Effective drug concentration for negative inotropic activity was determined; Range is from 0.70-0.85 (10e-6 M); format: functional
# [25] = organism: Cavia porcellus; assay: Effective drug concentration (EC30) for negative chronotropic activity was determined; Range is from 0.064-0.075 (10e-6 M); format: functional
SMILES,inhibition at 50 µM [1],Decrease [2],Decrease [4],also measured
CC1=CSC(O)(c2ccc([N+](=O)[O-])cc2)c2noc(=O)n21 (centres undefined),19%,16%,73%,EC50 [3]: 1650 nM
COc1ccc(C2(O)SC=C(C)n3c2noc3=O)cc1 (centres undefined),18%,12%,76%,EC50 [5]: 520 nM
CC1=CSC(O)(c2ccc(C#N)cc2)c2noc(=O)n21 (centres undefined),13%,30%,76%,EC50 [6]: 760 nM
COc1cccc(C2(O)SC=C(C)n3c2noc3=O)c1 (centres undefined),10%,16%,86%,EC50 [7]: 490 nM
CC1=CSC(O)(c2ccc(F)cc2)c2noc(=O)n21 (centres undefined),8%,10%,74%,EC50 [8]: 1210 nM
CC1=CSC(O)(c2ccc(Br)cc2)c2noc(=O)n21 (centres undefined),12%,18%,97%,EC50 [9]: 320 nM
CC1=Cn2c(noc2=O)C(O)(c2ccc(Cl)cc2)S1 (centres undefined),15%,11%,71%,EC50 [10]: 1720 nM
CC1=C(C)n2c(noc2=O)C(O)(c2ccc(Cl)cc2)S1 (centres undefined),28%,19%,70%,EC50 [11]: 1420 nM
CC1=CSC(O)(c2ccc(Cl)cc2)c2noc(=O)n21 (centres undefined),26%,18%,80%,EC50 [12]: 800 nM
O=c1onc2n1-c1ccccc1SC2(O)c1ccc(Cl)cc1 (centres undefined),40%,21%,94%,EC50 [13]: 520 nM
CC1=CSC(O)(c2ccccc2)c2noc(=O)n21 (centres undefined),4%,14%,95%,EC50 [14]: 230 nM
CC1=CSC(OCC(C)C)(c2ccc(Cl)cc2)c2noc(=O)n21 (centres undefined),37%,15%,83%,EC50 [15]: 560 nM
COC1(c2ccc(Cl)cc2)SC=C(C)n2c1noc2=O (centres undefined),14%,22%,62%,EC50 [15]: 1540 nM
CC1=CSC(O)(c2ccc(-c3ccccc3)cc2)c2noc(=O)n21 (centres undefined),9%,18%,71%,EC50 [16]: 2650 nM
CC1=CSC(O)(c2cccc(Cl)c2)c2noc(=O)n21 (centres undefined),17%,34%,88%,EC50 [17]: 650 nM
CC1=CSC(O)(c2cccc([N+](=O)[O-])c2)c2noc(=O)n21 (centres undefined),19%,13%,68%,EC50 [18]: 1760 nM
O=c1onc2n1C=CSC2(O)c1ccc(Cl)cc1 (centres undefined),10%,7%,78%,EC50 [19]: 4070 nM
CC1=CSC(O)(c2cccc(C)c2)c2noc(=O)n21 (centres undefined),12%,10%,89%,EC50 [20]: 720 nM
CC1=CSC(O)(c2cccc(C(F)(F)F)c2)c2noc(=O)n21 (centres undefined),37%,20%,96%,EC50 [21]: 2170 nM
O=c1onc2n1C=CSC2(O)c1ccccc1 (centres undefined),11%,14%,74%,EC50 [22]: 6580 nM
CC1=CSC(O)(c2ccc(C)cc2)c2noc(=O)n21 (centres undefined),5%,13%,82%,EC50 [23]: 570 nM
COc1ccc([C@@H]2Sc3ccccc3N(CCN(C)C)C(=O)[C@@H]2OC(C)=O)cc1 [DILTIAZEM],88%,94%,78%,EC50 [24]: 790 nM; EC30 [25]: 70 nM
